Where “and” joins values, the source holds several entries; their conditions need not be identical. Identical values can stand only once.
Assays:
[1] = molecular target: Substance-P receptor (Rattus norvegicus) (UniProt P14600); test: Antagonistic activity against Substance P(6-11) receptor in rat spinal cord at concentration of 5 uM.
[2] = molecular target: Substance-P receptor (Cavia porcellus) (UniProt P30547); test: Antagonistic activity against Substance P(6-11) receptor in guinea pig ileum at concentration of 50 uM.; assay type: functional, tissue-based
Procedure, shortened: (§1)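 Distal ileum from Dunkin-Hartley guinea pigs (300-350 g, both sexes) in a Krebs organ bath at 37 °C, gassed with 95% O2/5% CO2. Agonist (SP or SP(6-11)) dose-response curves run on a 3-min cycle with 1-min contact, with and without antagonist. Dose ratio = agonist EC50 with antagonist / EC50 alone. At least two preparations per compound; ratios below 2 taken as insignificant.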

[3] = molecular target: Metabotropic glutamate receptor 3 (Rattus norvegicus) (UniProt P31422); test: Antagonistic activity against Glutamate receptor in rat spinal cord at concentration of 50 uM.; assay type: functional, tissue-based
Procedure, shortened: (§2)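 Neonatal hemisectioned spinal cord from Wistar rats (Alderley Park strain, 2-7 days old), anaesthetised with intraperitoneal urethane (25% w/v, […]) and then decapitated. Cord superfused with oxygenated medium at 1 mL/min. Agonist (SP, SP(6-11), glutamate or carbachol) applied as 2-mL doses in the superfusate. Antagonist superfused for at least 15 min before agonists were retested. Read-out: % change in ventral root–cord DC potential response amplitude.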

[4] = molecular target: Substance-P receptor (Cavia porcellus) (UniProt P30547); test: Antagonistic activity against Substance P receptor in guinea pig ileum at concentration of 50 uM.; assay type: functional, tissue-based
Procedure, shortened: as §1

[5] = molecular target: Substance-P receptor (Rattus norvegicus) (UniProt P14600); test: Antagonistic activity against Substance P(6-11) receptor in rat spinal cord at concentration of 50 uM.
[6] = molecular target: Substance-P receptor (Cavia porcellus) (UniProt P30547); test: Evaluated in vitro for percent agonist activity in guinea pig ileum (substance P receptor); assay type: functional, tissue-based
[7] = molecular target: Substance-P receptor (Rattus norvegicus) (UniProt P14600); test: Antagonistic activity against Substance P receptor in rat spinal cord at concentration of 50 uM.
[8] = molecular target: Substance-P receptor (Rattus norvegicus) (UniProt P14600); test: Antagonistic activity against Substance P(6-11) receptor in rat spinal cord at concentration of 10 uM.
[9] = molecular target: Metabotropic glutamate receptor 3 (Rattus norvegicus) (UniProt P31422); test: Antagonistic activity against Glutamate receptor in rat spinal cord at concentration of 10 uM.; assay type: functional, tissue-based
Procedure, shortened: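 Cord superfused with oxygenated medium at 1 mL/min. Agonist (SP, SP(6-11), glutamate or carbachol) applied as 2-mL doses in the superfusate. Antagonist superfused for at least 15 min before agonists were retested. Read-out: % change in ventral root–cord DC potential response amplitude.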

[10] = molecular target: Metabotropic glutamate receptor 3 (Rattus norvegicus) (UniProt P31422); test: Antagonistic activity against Glutamate receptor in rat spinal cord at concentration of 25 uM.; assay type: functional, tissue-based
Procedure, shortened: as §2

[11] = molecular target: Substance-P receptor (Rattus norvegicus) (UniProt P14600); test: Antagonistic activity against Substance P(6-11) receptor in rat spinal cord at concentration of 25 uM.
[12] = molecular target: Substance-P receptor (Rattus norvegicus) (UniProt P14600); test: Antagonistic activity against Substance P receptor in rat spinal cord at concentration of 25 uM.
[13] = molecular target: Substance-P receptor (Cavia porcellus) (UniProt P30547); test: Antagonistic activity against Substance P receptor in guinea pig ileum at concentration of 5 uM.; assay type: functional, tissue-based
Procedure, shortened: as §1

[14] = molecular target: Substance-P receptor (Cavia porcellus) (UniProt P30547); test: Antagonistic activity against Substance P(6-11) receptor in guinea pig ileum at concentration of 5 uM.; assay type: functional, tissue-based
Procedure, shortened: as §1

[15] = molecular target: Substance-P receptor (Rattus norvegicus) (UniProt P14600); test: Antagonistic activity against Substance P receptor in rat spinal cord at concentration of 5 uM.

Metabotropic glutamate receptor 3 (Rattus norvegicus), sequence (P31422 23-879 limits assumed): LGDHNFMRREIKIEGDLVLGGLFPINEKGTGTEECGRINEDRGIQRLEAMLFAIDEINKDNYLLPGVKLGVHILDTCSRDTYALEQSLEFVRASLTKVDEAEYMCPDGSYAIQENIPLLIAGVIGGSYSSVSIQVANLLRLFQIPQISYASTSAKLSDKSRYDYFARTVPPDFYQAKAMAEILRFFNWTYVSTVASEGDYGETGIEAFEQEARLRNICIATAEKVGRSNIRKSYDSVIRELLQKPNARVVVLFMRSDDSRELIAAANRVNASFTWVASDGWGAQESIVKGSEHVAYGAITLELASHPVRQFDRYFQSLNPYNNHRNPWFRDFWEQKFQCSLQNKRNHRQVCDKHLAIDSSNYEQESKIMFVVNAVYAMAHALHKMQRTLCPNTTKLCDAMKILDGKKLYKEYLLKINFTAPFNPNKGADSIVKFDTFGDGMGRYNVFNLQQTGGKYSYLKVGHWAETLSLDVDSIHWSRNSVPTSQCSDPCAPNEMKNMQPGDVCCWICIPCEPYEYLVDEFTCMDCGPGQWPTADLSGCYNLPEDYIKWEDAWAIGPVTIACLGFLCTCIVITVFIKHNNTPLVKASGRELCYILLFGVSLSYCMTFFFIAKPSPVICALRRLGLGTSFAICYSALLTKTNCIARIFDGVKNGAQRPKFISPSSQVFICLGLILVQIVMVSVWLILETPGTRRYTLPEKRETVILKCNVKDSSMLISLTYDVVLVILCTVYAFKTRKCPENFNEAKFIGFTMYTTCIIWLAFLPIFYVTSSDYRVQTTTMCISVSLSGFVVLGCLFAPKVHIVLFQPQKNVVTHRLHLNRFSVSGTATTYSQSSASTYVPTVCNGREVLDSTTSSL
Substance-P receptor (Cavia porcellus), sequence (P30547 whole entry): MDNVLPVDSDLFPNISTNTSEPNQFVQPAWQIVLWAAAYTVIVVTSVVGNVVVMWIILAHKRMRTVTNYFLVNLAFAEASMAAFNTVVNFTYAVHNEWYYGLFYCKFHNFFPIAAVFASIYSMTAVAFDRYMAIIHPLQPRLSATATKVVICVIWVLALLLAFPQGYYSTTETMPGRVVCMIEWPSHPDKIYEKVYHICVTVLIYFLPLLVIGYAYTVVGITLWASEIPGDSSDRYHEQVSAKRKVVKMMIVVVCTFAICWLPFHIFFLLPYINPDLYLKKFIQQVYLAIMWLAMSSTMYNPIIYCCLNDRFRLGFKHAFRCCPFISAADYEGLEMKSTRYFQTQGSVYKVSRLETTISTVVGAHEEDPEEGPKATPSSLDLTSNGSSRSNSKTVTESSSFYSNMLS
Substance-P receptor (Rattus norvegicus), sequence (P14600 whole entry, looked up): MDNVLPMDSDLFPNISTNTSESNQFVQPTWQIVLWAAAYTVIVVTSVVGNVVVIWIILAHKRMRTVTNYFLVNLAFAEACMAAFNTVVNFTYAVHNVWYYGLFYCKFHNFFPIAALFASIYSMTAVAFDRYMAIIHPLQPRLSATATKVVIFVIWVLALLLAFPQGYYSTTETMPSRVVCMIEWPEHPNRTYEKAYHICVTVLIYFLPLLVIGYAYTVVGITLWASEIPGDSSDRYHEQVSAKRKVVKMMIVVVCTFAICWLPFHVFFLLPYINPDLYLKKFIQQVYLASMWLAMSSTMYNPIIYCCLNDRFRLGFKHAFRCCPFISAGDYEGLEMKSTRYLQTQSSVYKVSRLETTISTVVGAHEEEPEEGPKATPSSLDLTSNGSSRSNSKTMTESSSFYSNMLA

Change in amplitude response [1] [%] | Activity [2] [dose ratio] | Change in amplitude response [3] [%] | Activity [4] [dose ratio] | Change in amplitude response [5] [%] | SP [6] [%] | Change in amplitude response [7] | Change in amplitude response [8] [%] | Change in amplitude response [9] [%] | Change in amplitude response [10] [%] | Change in amplitude response [11] [%] | Change in amplitude response [12] [%] | Activity [13] [dose ratio] | Activity [14] [dose ratio] | Change in amplitude response [15] [%] | SMILES
-67 | < 2 | 2 | 3 | -100 | 0 | 29% and 39% |  |  |  |  |  |  |  |  | COC(=O)[C@H](CCSC)NC(=O)[C@@H]1CCCN1C(=O)[C@H]1CCCN1C(=O)[C@H](Cc1ccccc1)NC(=O)[C@H](Cc1ccccc1)NC(=O)[C@H](CCC(N)=O)NC(=O)[C@H](CCC(N)=O)NC(=O)[C@@H]1CCCN1C(=O)[C@@H](CCCCNC(=O)OCc1ccccc1)NC(=O)[C@H]1CCCN1C(=O)[C@@H](CCCN=C(N)N)NC(=O)OCc1ccccc1
 |  | -17 |  | -21 | 0.001 | -13% | 31 | -5 |  |  |  |  |  |  | COC(=O)[C@@H](CCSC)NC(=O)[C@H](CC(C)C)NC(=O)CNC(=O)[C@H](Cc1ccccc1)NC(=O)[C@H](Cc1ccccc1)NC(=O)[C@@H](NC(=O)[C@H](NC(=O)[C@@H]1CCCN1C(=O)[C@H](CCCCNC(=O)OCc1ccccc1)NC(=O)[C@@H]1CCCN1C(=O)[C@H](CCCN=C(N)N)NC(=O)OCc1ccccc1)C(C)C)C(C)C
 |  |  |  |  | < 2 |  |  |  | -40 | -49 | -12 |  |  |  | CSCC[C@@H](NC(=O)[C@H](CC(C)C)NC(=O)[C@@H](Cc1c[nH]c2ccccc12)NC(=O)[C@H](Cc1c[nH]c2ccccc12)NC(=O)[C@@H](Cc1c[nH]c2ccccc12)NC(=O)[C@H](CCC(N)=O)NC(=O)[C@H](CCC(N)=O)NC(=O)[C@@H]1CCCN1C(=O)[C@H](CCCCNC(=O)OCc1ccccc1)NC(=O)[C@@H]1CCCN1C(=O)[C@H](CCCN=C(N)N)NC(=O)OCc1ccccc1)C(=O)O
 | < 2 | -36 | < 2 | -22 | 0 | -30% |  |  |  |  |  |  |  |  | COC(=O)[C@H](CCSC)NC(=O)[C@@H](NC(=O)[C@H](NC(=O)[C@H](Cc1ccccc1)NC(=O)[C@H](Cc1ccccc1)NC(=O)[C@H](CCC(N)=O)NC(=O)[C@H](CCC(N)=O)NC(=O)[C@@H]1CCCN1C(=O)[C@H](CCCCNC(=O)OCc1ccccc1)NC(=O)[C@@H]1CCCN1C(=O)[C@H](CCCN=C(N)N)NC(=O)OCc1ccccc1)C(C)C)C(C)C
-13 |  | -18 |  |  |  | -29% | -62 |  |  |  |  | < 2 | < 2 | 11 | COC(=O)[C@@H](CCSC)NC(=O)[C@H](CC(C)C)NC(=O)[C@@H](Cc1c[nH]c2ccccc12)NC(=O)[C@H](Cc1c[nH]c2ccccc12)NC(=O)[C@@H](Cc1c[nH]c2ccccc12)NC(=O)[C@H](CCC(N)=O)NC(=O)[C@H](CCC(N)=O)NC(=O)[C@@H]1CCCN1C(=O)[C@H](CCCCNC(=O)OCc1ccccc1)NC(=O)[C@@H]1CCCN1C(=O)[C@@H](N)CCCN=C(N)N
-46 |  | -37 |  | -86 | 0 | -9% |  |  |  |  |  | < 2 | < 2 | 12 | COC(=O)[C@H](CCSC)NC(=O)[C@@H]1CCCN1C(=O)[C@H]1CCCN1C(=O)[C@H](Cc1ccccc1)NC(=O)[C@H](Cc1ccccc1)NC(=O)[C@H](CCC(N)=O)NC(=O)[C@H](CCC(N)=O)NC(=O)[C@@H]1CCCN1C(=O)[C@H](CCCCNC(=O)OCc1ccccc1)NC(=O)[C@@H]1CCCN1C(=O)[C@H](CCCN=C(N)N)NC(=O)OCc1ccccc1
